Source: PubChem BioAssay
In the library only some 1.9% were active in any assay of this set; here they are far more common.
NR2E3 ag-1: activates human NR2E3 receptor; CHO-S Gal4-NCOR/VP16-NR2E3 two-hybrid, luciferase; inhibition of corepressor binding, % at 3.98 µM; actives 0.35% (n = 360,000); AID 602229;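 active = inhibition above the mean of all tested compounds plus 3 SD, cut at about 70% in these data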;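 also: 0% = DMSO with NR2E3 transfected cells and 100% = cells lacking NR2E3 construct; higher means lower luciferase signal from less NR2E3 corepressor binding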
Target sequence (Q9Y5X4 whole entry, looked up, the tested form may be a part): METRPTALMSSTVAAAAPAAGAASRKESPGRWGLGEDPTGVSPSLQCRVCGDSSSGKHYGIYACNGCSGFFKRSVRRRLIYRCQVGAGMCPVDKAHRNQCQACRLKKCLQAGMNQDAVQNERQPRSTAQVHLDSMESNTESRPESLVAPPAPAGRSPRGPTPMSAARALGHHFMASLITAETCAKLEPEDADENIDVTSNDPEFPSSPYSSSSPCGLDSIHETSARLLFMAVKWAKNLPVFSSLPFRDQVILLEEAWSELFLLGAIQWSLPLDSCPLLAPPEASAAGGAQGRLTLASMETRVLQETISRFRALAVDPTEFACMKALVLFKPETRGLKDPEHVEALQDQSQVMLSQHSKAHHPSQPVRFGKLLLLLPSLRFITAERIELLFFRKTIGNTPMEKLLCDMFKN
NR1D1 modulator: Rev-erb alpha (human) modulation; activity, % at 10 µM; Rev-erbα–FITC-DNA binding, fluorescence polarization, 90 min; actives 0.79% (n = 370,000); P20393;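 active = activity above about 14%, limit read from the data; passing the limit was not always enough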;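 also: 0% = DMSO wells with 35 nM protein and 100% = DMSO wells with 750 nM protein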
SKN-1 inh: inhibitors of C. elegans SKN-1; C. elegans VP596 Pgst-4::GFP/RFP ratio, acrylamide-induced, 24 h; inhibition, % at 21.8 µM; actives 0.49% (n = 360,000); AID 624304;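 active = interference check ratio from 0.5 to 1.5 plus GFP to RFP signal ratio inhibition reaching or exceeding a fixed threshold, cut at about 30% in these data, passing the limit was not always enough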
PG9 binder: small molecules binding HIV-1 gp120 antibody PG9; actives 0.43% (n = 360,000); inhibition, % at 6.7 µM; TR-FRET gp120-PG9 antibody binding; in the data active = inhibition above about 8.5%
NR2E3 ag-2: activates human photoreceptor nuclear receptor NR2E3; Q9Y5X4; GST-NR2E3/biotin-RetCOR TR-FRET, 1536-well; inhibition of corepressor binding, % at 4.78 µM; actives 0.12% (n = 320,000); AID 2300;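 active = percent inhibition above the cutoff of mean plus 3 SD of all tested compounds, set per screening campaign, cut at about 20% in these data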;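 also: 0% = DMSO wells and 100% = biotin wells as full block of FRET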
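System: GST-NR2E3 and biotin-RetCOR proteins; probe or stimulus: 7 nM biotin-RetCOR; doses: compound at 4.8 µM, single dose; schedule: Compound–protein incubation for 5 h at 4 °C; detection: time-resolved FRET; read-out: percent inhibition; controls: biotin wells as high control, 0.6% DMSO wells as low control; format: 1536-well plates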
MT1-MMP act inh: MT1-MMP (human) activation inhibition. P50281. HT1080 RFP-PRO-GFP cells, GFP/RFP ratio fluorescence, overnight; percent of plate control window, DMSO zero. GFP/RFP ratio change, % at 20 µM. actives 0.061% (n = 360,000). AID 651647;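 active = GFP/RFP ratio change of at least 30% with cell ATP level not reduced by more than half and red fluorescence within 50% of control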
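system = RFP-PRO-GFP reporter HT1080 cells | dosing = 20 µM single dose, 1% DMSO | timing = overnight cell settling, then overnight compound exposure, 37 °C, 5% CO2 | read-out basis = GFP/RFP fluorescence ratio | controls = DMSO and RFP-L50D-GFP cell wells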
NR1D1 mod conf: confirmation of modulators of human Rev-erb alpha DNA binding; shares compounds with NR1D1 modulator; Rev-erb alpha FITC-DNA binding, fluorescence polarization, 90 min; activation, % at 25 µM; actives 61% (n = 3,000); AID 1259319;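 active = activation at or above a set limit, or at least 3 SD above the negative control mean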;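 also: 0% = 35 nM protein with DMSO and 100% = 750 nM protein high control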
RORg counter: affects RORgamma DNA binding in a Rev-erb alpha counter-screen. actives 8% (n = 910). IC50, µM. purified RORgamma protein-FITC-DNA binding, fluorescence polarization. shares compounds with NR1D1 modulator;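 active = Compounds whose fitted half-maximal concentration for disrupting protein-DNA binding is below 10 micromolar; the record names Rev-erb in its text, so the target is in doubt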
* marks the source's active call; other numbers are inactive results.

Results for CCOC(=O)c1c(C)nc(C)c(C(=O)OCC)c1-c1ccc(OC)cc1 ?
NR2E3 ag-1: -16; NR1D1 modulator: 1; SKN-1 inh: 7; PG9 binder: -1; NR2E3 ag-2: 0; MT1-MMP act inh: -1

How did COC(=O)c1c(NC(=O)c2ccccc2)sc(C(=O)c2ccccc2)c1C do in these assays?
NR2E3 ag-1: 6; NR1D1 modulator: 27*; SKN-1 inh: 26; PG9 binder: 1; NR2E3 ag-2: 2; MT1-MMP act inh: -13; NR1D1 mod conf: 0

What do the screens show for `O=[N+]([O-])c1cc(S(=O)(=O)N2CCCC2)ccc1N/N=C/c1ccncc1`?
NR2E3 ag-1: -7; NR1D1 modulator: -21; SKN-1 inh: 8; PG9 binder: -1; NR2E3 ag-2: -2; MT1-MMP act inh: 6

What do the screens show for `COc1ccc(OC)c(CN(CC(C)C)S(=O)(=O)c2ccccc2Br)c1`?
NR1D1 modulator: 2; PG9 binder: 2

What do the screens show for `CCN=C1NC(c2cccc(Cl)c2)C(C(=O)OC)=C(C)N1Cc1ccccc1C(F)(F)F` (stereo unspecified)?
NR1D1 modulator: 4; PG9 binder: 0

What do the screens show for `COc1cccc2cc(C(=O)NCc3ccc(Cl)cc3)c(=O)oc12`?
NR2E3 ag-1: 16; NR1D1 modulator: 21*; SKN-1 inh: -9; PG9 binder: 0; NR2E3 ag-2: -1; MT1-MMP act inh: 4; NR1D1 mod conf: 10

What do the screens show for `COc1ccc(-n2c(SCC(=O)N3CCCC3)nnc2-c2ccncc2)cc1`?
NR1D1 modulator: -4

What do the screens show for `COc1ccc(-c2cc(-c3ccccc3)nc(SCC(=O)Nc3ncc(C)s3)c2C#N)cc1`?
NR2E3 ag-1: -2; NR1D1 modulator: 39*; SKN-1 inh: 18; PG9 binder: 3; NR2E3 ag-2: 2; MT1-MMP act inh: -12; NR1D1 mod conf: 7

Results for O=C1c2cnc3nc(SCc4cccc(Cl)c4)nn3c2CC2c3ccccc3CCN12 (stereo unspecified) ?
NR2E3 ag-1: -18; NR1D1 modulator: 34*; SKN-1 inh: 24; PG9 binder: -2; NR2E3 ag-2: -2; MT1-MMP act inh: -8; NR1D1 mod conf: 11

What do the screens show for `O=Nc1ccc(Cl)cn1`?
NR1D1 modulator: -7; PG9 binder: -2

What do the screens show for `O=C1CCCC(O)=C1C=Nc1ccc2c(c1)oc1ccccc12`?
NR2E3 ag-1: -24; NR1D1 modulator: 30*; SKN-1 inh: 3; PG9 binder: 0; NR2E3 ag-2: 1; MT1-MMP act inh: 2; NR1D1 mod conf: 28*

Results for Cc1cc(NC(=O)CSc2nc(-c3ccccc3Cl)nc3c2c(=O)n(C)c(=O)n3C)no1 ?
NR2E3 ag-1: 0; NR1D1 modulator: 28*; SKN-1 inh: -2; PG9 binder: 1; NR2E3 ag-2: 2; MT1-MMP act inh: 3; NR1D1 mod conf: 7

Results for O=c1[nH]c(=O)n(C2C[C@@H](O)[C@@H](CO)O2)cc1F (stereo partly specified) ?
NR1D1 modulator: 11

What do the screens show for `CCn1c2c(n(C(C)=O)c1=O)C=C(C(=O)N1CCCC1)C(C)C(c1ccccc1)=C2` (stereo unspecified)?
NR1D1 modulator: 3; PG9 binder: -1

How did COc1cc(CNCCc2ccc(S(N)(=O)=O)cc2)ccc1OCc1ccc(Cl)cc1 do in these assays?
NR2E3 ag-1: -14; NR1D1 modulator: -1; SKN-1 inh: 1; PG9 binder: -2; NR2E3 ag-2: -2; MT1-MMP act inh: 2

Results for COc1ccc(/C=C2\Oc3cc(OC(=O)N4CCOCC4)ccc3C2=O)c(OC)c1 ?
NR2E3 ag-1: -1; NR1D1 modulator: 22*; SKN-1 inh: -15; PG9 binder: -2; NR2E3 ag-2: 0; MT1-MMP act inh: -2; NR1D1 mod conf: 9

What do the screens show for `N#C/C(=C/c1ccc(-c2cc(C(=O)O)cc(C(=O)O)c2)o1)c1nc2ccccc2s1`?
NR2E3 ag-2: 11

How did O=S(=O)(c1ccccc1)N1CCN(c2nc(-c3cccs3)nc3ccccc23)CC1 do in these assays?
NR2E3 ag-2: 0

What do the screens show for `COCCCN1C(=O)[C@H](CC(=O)NCc2ccc(C)o2)[C@]2(C(=O)OC)CCCCC=C12`?
NR1D1 modulator: -1

How did CCN(Cc1nc2cc(Cl)ccc2c(=O)[nH]1)C(=O)c1cc2c(s1)CCCCC2 do in these assays?
NR2E3 ag-1: 0; NR1D1 modulator: 54*; SKN-1 inh: 6; PG9 binder: 0; MT1-MMP act inh: 0; NR1D1 mod conf: 34*; RORg counter: >40

How did O=C(Nc1ccc(F)cc1)OCCN1C(=O)CCC12CCC(c1ccccc1)CC2 (stereo unspecified) do in these assays?
NR1D1 modulator: 10

How did COc1ccc(CN2CCN(c3cc(C)nc4c5c(C)cc(C)nc5nn34)CC2)cc1F do in these assays?
NR2E3 ag-1: -21; NR1D1 modulator: 0; SKN-1 inh: 23; PG9 binder: 0; NR2E3 ag-2: 1; MT1-MMP act inh: 14

How did O=C(CCc1ccccc1)NC(=S)Nc1ccc2c(c1)C(=O)OC2 do in these assays?
NR2E3 ag-1: -27; NR1D1 modulator: 31*; SKN-1 inh: -2; PG9 binder: 8; NR2E3 ag-2: -6; MT1-MMP act inh: 2; NR1D1 mod conf: 30*

What do the screens show for `O=C(Nc1nnc(-c2ccc(Br)cc2)o1)c1cccc(N2C(=O)CCC2=O)c1`?
NR2E3 ag-1: 3; NR1D1 modulator: 18*; SKN-1 inh: 11; PG9 binder: -2; NR2E3 ag-2: 6; MT1-MMP act inh: 3; NR1D1 mod conf: 0

What do the screens show for `CCOC(=O)/C(C#N)=C/Nc1ccsc1C(=O)OC`?
NR2E3 ag-1: 12; NR1D1 modulator: 22*; SKN-1 inh: -5; PG9 binder: 1; NR2E3 ag-2: -4; MT1-MMP act inh: -1; NR1D1 mod conf: 11
